Experiments:
[1] = biological target: T1, Mitogen-activated protein kinase 9 (Homo sapiens, UniProt P45984); assay: Ratio of IC50 for human JNK2 in presence of human serum to IC50 for human JNK2 in absence of human serum
Target sequence in this assay (P45984 whole entry, looked up): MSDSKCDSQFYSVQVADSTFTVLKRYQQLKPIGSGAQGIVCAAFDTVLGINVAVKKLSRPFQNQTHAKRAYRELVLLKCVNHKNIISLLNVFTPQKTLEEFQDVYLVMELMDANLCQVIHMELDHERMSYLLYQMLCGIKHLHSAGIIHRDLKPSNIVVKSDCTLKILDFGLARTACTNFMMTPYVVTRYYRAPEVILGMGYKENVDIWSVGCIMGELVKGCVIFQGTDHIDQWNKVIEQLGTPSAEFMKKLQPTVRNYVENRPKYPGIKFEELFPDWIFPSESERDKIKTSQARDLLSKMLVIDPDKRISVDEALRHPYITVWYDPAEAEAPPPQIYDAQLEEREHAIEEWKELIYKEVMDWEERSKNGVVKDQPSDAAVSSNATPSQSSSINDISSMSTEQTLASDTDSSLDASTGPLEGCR

[2] = biological target: Mitogen-activated protein kinase 8 (Homo sapiens, UniProt P45983)
[3] = Clearance in human liver microsomes; type: ADME, Microsome; settings: read-out: CLH
Outline: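 Intrinsic clearance was measured in vitro in human liver microsomes and expressed per mg microsomal protein.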

[4] = biological target: c-Jun N-terminal kinase, JNK (Homo sapiens, UniProt P45983+P53779+P45984); assay: Inhibition of JNK in human SW1353 cells assessed as inhibition of TNFalpha-induced c-Jun phosphorylation incubated for 30 mins prior to TNFalpha induction measured after 20 mins; type: cell-based
Outline: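 SW1353 cells were stimulated with TNFa, and the read-out was inhibition of phosphorylation of the downstream substrate c-Jun. Values are the mean of at least three experiments.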

[5] = biological target: T1, Mitogen-activated protein kinase 9
Target sequence in this assay (P45984 whole entry): as the sequence (P45984 whole entry, looked up) above

[6] = biological target: Cyclin-dependent kinase 2/cyclin E1 (Homo sapiens, UniProt P24941); assay: Inhibition of human recombinant CDK2/GST-tagged cyclin E expressed in baculovirus infected insect cells assessed as inhibition of 6XHis-tagged retinoblastoma protein (386 to 928) phosphorylation after 30 mins by scintillation counting analysis in presence of [gamma-33P]-ATP
Outline: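 CDK2 activity was measured as phosphorylation of a 6-histidine-tagged truncated retinoblastoma protein (amino acids 386–928) using [γ-33P]ATP.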

Homo sapiens = organism: Homo sapiens; assay: Selectivity ratio of IC50 for human JNK2 to IC50 for human JNK1
Outline: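 JNK1 and JNK2 activities were each measured as phosphorylation of GST-ATF2 (19–96) with [γ-33P]ATP, and IC50s were determined for each enzyme. The ratio is JNK2 IC50 over JNK1 IC50. IC50s are the mean of at least three experiments.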

HCT-116 = assay: Cytotoxicity against human HCT116 cells assessed as cell viability by WST-1 reduction assay; type: cell-based
Outline: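 Cytotoxicity was measured in an HCT-116 cell proliferation assay as reduction of WST-1 reagent. Values are the mean of at least three experiments.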

[7] = biological target: Mitogen-activated protein kinase 10 (Homo sapiens, UniProt P53779); assay: Inhibition of human JNK3 assessed as inhibition of GST-tagged ATF2 (19 to 96) phosphorylation incubated for 10 mins prior to substrate addition measured after 30 mins by scintillation counting analysis in presence of [gamma-33P]-ATP
Chain of Mitogen-activated protein kinase 10 (P53779 whole entry): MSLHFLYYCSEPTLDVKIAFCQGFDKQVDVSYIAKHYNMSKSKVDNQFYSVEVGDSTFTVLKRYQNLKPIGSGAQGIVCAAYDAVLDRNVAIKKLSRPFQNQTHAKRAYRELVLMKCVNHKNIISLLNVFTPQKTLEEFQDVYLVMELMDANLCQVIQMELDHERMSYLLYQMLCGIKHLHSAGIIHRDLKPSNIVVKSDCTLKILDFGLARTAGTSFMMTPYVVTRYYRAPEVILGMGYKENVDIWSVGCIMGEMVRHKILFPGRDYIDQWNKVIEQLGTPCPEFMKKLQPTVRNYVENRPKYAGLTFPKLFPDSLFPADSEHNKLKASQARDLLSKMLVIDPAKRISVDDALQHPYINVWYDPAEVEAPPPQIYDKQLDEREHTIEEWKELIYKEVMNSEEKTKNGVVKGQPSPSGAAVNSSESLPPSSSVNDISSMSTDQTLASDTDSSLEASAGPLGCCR

[8] = biological target: Cyclin-dependent kinase 1/cyclin B1 (Homo sapiens, UniProt P06493); assay: Inhibition of human recombinant human CDK1/GST-tagged cyclin B expressed in baculovirus infected insect cells assessed as inhibition of 6XHis-tagged retinoblastoma protein (386 to 928) phosphorylation after 30 mins by scintillation counting analysis in presence of [gamma-33P]-ATP
Chain of Cyclin-dependent kinase 1/cyclin B1 (P06493 whole entry): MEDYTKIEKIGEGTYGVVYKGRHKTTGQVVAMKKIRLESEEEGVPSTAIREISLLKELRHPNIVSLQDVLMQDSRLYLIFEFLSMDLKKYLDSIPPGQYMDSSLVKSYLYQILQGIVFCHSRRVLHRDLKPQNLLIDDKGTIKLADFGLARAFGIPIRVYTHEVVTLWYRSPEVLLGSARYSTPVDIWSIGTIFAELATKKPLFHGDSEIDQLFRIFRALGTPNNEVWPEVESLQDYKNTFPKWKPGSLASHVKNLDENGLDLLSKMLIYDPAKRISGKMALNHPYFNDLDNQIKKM
Chain of Cyclin-dependent kinase 1/cyclin B1 (P14635 whole entry, further chain): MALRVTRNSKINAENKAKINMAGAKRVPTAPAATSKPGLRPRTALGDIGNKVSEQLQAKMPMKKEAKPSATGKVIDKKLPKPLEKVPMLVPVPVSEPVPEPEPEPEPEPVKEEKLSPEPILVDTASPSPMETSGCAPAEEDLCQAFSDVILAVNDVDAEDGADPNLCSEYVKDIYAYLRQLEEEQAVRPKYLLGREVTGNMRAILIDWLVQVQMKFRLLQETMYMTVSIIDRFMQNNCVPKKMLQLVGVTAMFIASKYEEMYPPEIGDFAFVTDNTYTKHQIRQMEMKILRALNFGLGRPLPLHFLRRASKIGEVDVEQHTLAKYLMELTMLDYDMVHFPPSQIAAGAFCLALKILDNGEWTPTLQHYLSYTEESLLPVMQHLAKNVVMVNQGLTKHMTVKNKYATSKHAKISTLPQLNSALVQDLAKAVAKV

MAP kinase p38 = MAP kinase p38 (Homo sapiens, UniProt O15264+Q15759+Q16539+P53778); assay: Inhibition of p38 (unknown origin); type: protein assay
[9] = biological target: Cyclin-dependent kinase 4/cyclin D1 (Homo sapiens, UniProt P11802); assay: Inhibition of human recombinant human GST-tagged CDK4/cyclin D1 expressed in baculovirus infected insect cells assessed as inhibition of 6XHis-tagged retinoblastoma protein (386 to 928) phosphorylation after 30 mins by scintillation counting analysis in presence of [gamma-33P]-ATP
Chain of Cyclin-dependent kinase 4/cyclin D1 (P11802 whole entry): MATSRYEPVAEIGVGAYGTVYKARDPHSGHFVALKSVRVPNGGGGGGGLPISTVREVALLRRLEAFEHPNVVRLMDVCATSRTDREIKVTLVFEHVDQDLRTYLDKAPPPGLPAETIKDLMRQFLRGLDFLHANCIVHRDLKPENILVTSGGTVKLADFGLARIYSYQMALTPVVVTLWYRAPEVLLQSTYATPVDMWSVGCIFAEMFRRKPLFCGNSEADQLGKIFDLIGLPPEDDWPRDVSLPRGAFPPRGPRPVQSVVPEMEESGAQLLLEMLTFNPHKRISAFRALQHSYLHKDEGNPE
Chain of Cyclin-dependent kinase 4/cyclin D1 (P24385 whole entry, further chain): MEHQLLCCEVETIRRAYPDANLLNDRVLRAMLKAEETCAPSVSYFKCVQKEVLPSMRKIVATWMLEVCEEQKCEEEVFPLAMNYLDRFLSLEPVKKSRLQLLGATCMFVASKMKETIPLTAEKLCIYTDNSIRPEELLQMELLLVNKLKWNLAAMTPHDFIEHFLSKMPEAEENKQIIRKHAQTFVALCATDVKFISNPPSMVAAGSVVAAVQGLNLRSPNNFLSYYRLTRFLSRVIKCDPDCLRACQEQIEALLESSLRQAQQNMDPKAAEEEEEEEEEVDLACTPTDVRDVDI

Cytochrome P450 2C9 = Cytochrome P450 2C9 (Homo sapiens, UniProt P11712); assay: Inhibition of CYP2C9 (unknown origin); type: ADME
Chain of Cytochrome P450 2C9 (P11712 whole entry): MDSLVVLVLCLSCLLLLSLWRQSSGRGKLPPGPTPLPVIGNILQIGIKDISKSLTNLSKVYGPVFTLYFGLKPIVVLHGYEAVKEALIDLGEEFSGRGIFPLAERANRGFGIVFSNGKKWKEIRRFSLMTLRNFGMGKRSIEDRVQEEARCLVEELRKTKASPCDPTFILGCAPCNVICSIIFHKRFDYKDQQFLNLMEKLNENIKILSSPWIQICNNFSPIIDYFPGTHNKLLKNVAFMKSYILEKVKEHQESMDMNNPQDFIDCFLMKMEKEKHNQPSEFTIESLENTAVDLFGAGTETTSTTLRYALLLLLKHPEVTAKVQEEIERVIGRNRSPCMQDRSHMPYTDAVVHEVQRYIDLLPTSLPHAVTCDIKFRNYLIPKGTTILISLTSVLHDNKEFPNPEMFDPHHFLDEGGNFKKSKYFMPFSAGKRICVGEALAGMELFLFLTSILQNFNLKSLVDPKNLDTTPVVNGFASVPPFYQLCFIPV

Chain of Mitogen-activated protein kinase 8 (P45983 whole entry): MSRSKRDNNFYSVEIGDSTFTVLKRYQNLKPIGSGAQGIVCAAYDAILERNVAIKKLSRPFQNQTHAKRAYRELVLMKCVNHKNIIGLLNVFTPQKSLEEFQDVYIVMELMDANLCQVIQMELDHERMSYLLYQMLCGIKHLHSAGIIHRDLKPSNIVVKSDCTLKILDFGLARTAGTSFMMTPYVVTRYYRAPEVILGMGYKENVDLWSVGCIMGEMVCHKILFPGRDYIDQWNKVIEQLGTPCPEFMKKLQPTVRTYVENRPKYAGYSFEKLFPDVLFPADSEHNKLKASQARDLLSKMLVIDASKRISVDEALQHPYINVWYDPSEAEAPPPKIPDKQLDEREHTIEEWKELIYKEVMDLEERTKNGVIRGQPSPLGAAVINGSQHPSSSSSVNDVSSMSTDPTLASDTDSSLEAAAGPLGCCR

SMILES	Ratio IC50 [1]	IC50 [2]	microsomal CLint [3]	IC50 [4]	IC50 [5]	IC50 [6]	Ratio IC50 (Homo sapiens)	IC50 (HCT-116)	IC50 [7]	IC50 [8]	IC50 (MAP kinase p38)	IC50 [9]	IC50 (Cytochrome P450 2C9)
CS(=O)(=O)CCCOc1cccc2c1ccn2-c1ccnc(N[C@H]2CC[C@H](C(=O)N3CCC(F)(F)CC3)CC2)n1	4.2	16 nM	283 µL/min/mg	1.4 µM	51 nM								
CN(C)S(=O)(=O)N[C@H]1CC[C@H](Nc2nccc(-n3nnc4ccccc43)n2)CC1		19 nM		4.9 µM	76 nM	1700 nM	4	22 µM					
CS(=O)(=O)N[C@H]1CC[C@H](Nc2nccc(-n3nnc4ccccc43)n2)CC1		24 nM		1.3 µM	97 nM	300 nM	4	2.3 µM	114 nM	1520 nM	> 10 µM	910 nM	
COc1cccc2c1cnn2-c1ccnc(N[C@H]2CC[C@H](O)CC2)n1	37			3.1 µM									
CS(=O)(=O)CCCOc1cccc2c1ccn2-c1ccnc(N[C@H]2CC[C@H](C(=O)N3CC[C@@H](O)C3)CC2)n1	2.6	9.7 nM	19 µL/min/mg	1.1 µM	47 nM								
c1ccc2c(c1)nnn2-c1ccnc(NC2CCCCC2)n1		100 nM			390 nM	2700 nM	4						
CS(=O)(=O)CCCOc1cccc2c1ccn2-c1ccnc(N[C@H]2CC[C@H](C(=O)N3CC[C@@H](F)C3)CC2)n1	2.5	14 nM	175 µL/min/mg	0.59 µM	64 nM								
O=C([C@H]1CC[C@H](Nc2nccc(-n3nnc4ccccc43)n2)CC1)N1CCCC1		120 nM		3.3 µM	400 nM	> 6200 nM	4	> 30 µM					
COC1CCN(C(=O)[C@H]2CC[C@H](Nc3nccc(-n4ccc5c(OCCCS(C)(=O)=O)cccc54)n3)CC2)CC1	2.9	4.7 nM	141 µL/min/mg	1.4 µM	28 nM								
OCCCOc1cccc2c1cnn2-c1ccnc(N[C@H]2CC[C@H](O)CC2)n1	28	24 nM		0.96 µM	139 nM								
CC(=O)N[C@H]1CC[C@H](Nc2nccc(-n3nnc4ccccc43)n2)CC1		39 nM		1.5 µM	230 nM	570 nM	4	16 µM					39 nM
O[C@H]1CC[C@H](Nc2nccc(-c3nnc4ccccn34)n2)CC1		570 nM		12 µM	1200 nM								
CCCOc1cccc2c1cnn2-c1ccnc(N[C@H]2CC[C@H](O)CC2)n1	147	12 nM		> 30 µM	79 nM								
OCC(O)COc1cccc2c1cnn2-c1ccnc(N[C@H]2CC[C@H](O)CC2)n1 (stereo partly specified)	5.7	34 nM		2 µM	194 nM								
O[C@H]1CC[C@H](Nc2nccc(N3CCc4ccccc43)n2)CC1		770 nM			2900 nM								
CC(C)(O)[C@H]1CC[C@H](Nc2nccc(-n3ccc4c(OCCCS(C)(=O)=O)cccc43)n2)CC1	6.3	4 nM		0.35 µM	27 nM								
CS(=O)(=O)CCOc1cccc2c1cnn2-c1ccnc(N[C@H]2CC[C@H](O)CC2)n1	4	33 nM		0.98 µM	151 nM								
CCN(CC)C(=O)[C@H]1CC[C@H](Nc2nccc(-n3ccc4c(OCCCS(C)(=O)=O)cccc43)n2)CC1	4.6	14 nM	609 µL/min/mg	0.58 µM	57 nM								
CC(C)(O)[C@H]1CC[C@H](Nc2nccc(-n3ncc4c(OCCCS(C)(=O)=O)cccc43)n2)CC1	18	4 nM		0.24 µM	21 nM								
CS(=O)(=O)NCCCOc1cccc2c1cnn2-c1ccnc(N[C@H]2CC[C@H](O)CC2)n1	17	56 nM		1.1 µM	246 nM								
O[C@H]1CC[C@H](Nc2nccc(-c3c[nH]c4ccccc34)n2)CC1		140 nM		8.2 µM	720 nM								

Source: ChEMBL document CHEMBL2424622, “Development of amino-pyrimidine inhibitors of c-Jun N-terminal kinase (JNK): kinase profiling guided optimization of a 1,2,3-benzotriazole lead” (Bioorg Med Chem Lett, 2013)
